Assays:
Cricetinae gen. sp. [1] = experiment: Compound was evaluated in vivo for inhibition of HLE-induced hemorrhage in hamster lung at 100 microg 5 min after administration; format: functional, Cricetulus griseus
[2] = Half-life value of the compound.; format: ADME
Outline: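 Chemical stability: compound dissolved at 1 mg/mL in 0.5 M MOPS, pH 8.0, held at 25 °C in capped vial; aliquots quenched in 2% aqueous TFA and analysed by reverse-phase HPLC over one to two half-lives. Peak areas fit to first-order decay F(t)=A/2^(t/t1/2) to give t1/2.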

Cricetinae gen. sp. [3] = experiment: Compound was evaluated in vivo for inhibition of HLE-induced hemorrhage in hamster lung at 200 microg, 3h after administration prior to HLE; format: functional, Cricetulus griseus
Outline: (§1)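 Hamster duration protocol: 200 μg/animal given intratracheally 60, 120, 180 or 240 min before IT HLE instillation; hemorrhage scored after 3 h as hemoglobin (414 nm) in saline lung lavage, relative to vehicle-treated animals; three animals per point. T50 taken as time at which 50% inhibition is still obtained.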

Cricetinae gen. sp. [4] = experiment: Compound was evaluated in vivo for inhibition of HLE-induced hemorrhage in hamster lung at 200 microg, 2 hr after administration prior to HLE; format: functional, Cricetulus griseus; outline: as §1
Cricetinae gen. sp. [5] = experiment: Compound was evaluated in vivo for inhibition of HLE-induced hemorrhage in hamster lung at 100 microg, 30 min after administration prior to HLE; format: functional, Cricetulus griseus
Outline: (§2)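 Hamster, intratracheal dosing of compound (per animal) 30 min before IT instillation of 50 μg HLE (50 units in Experimental); hemorrhage read 3 h later: lungs lavaged with saline, hemoglobin in lavage measured at 414 nm. Percent inhibition from drug-treated vs vehicle-treated hemorrhage; three animals per dose and time. Titration at 100, 30, 10, 3 μg/animal gives ED50.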

[6] = biological target: T1, Neutrophil elastase (Homo sapiens) (UniProt P08246)
T1 sequence (whole entry): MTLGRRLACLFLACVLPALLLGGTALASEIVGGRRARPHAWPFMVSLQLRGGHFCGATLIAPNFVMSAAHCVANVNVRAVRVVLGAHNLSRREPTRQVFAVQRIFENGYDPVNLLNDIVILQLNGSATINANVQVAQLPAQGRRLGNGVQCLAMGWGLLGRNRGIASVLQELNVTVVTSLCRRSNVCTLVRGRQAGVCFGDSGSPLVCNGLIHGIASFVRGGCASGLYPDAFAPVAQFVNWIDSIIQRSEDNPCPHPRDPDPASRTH

Cricetinae gen. sp. [7] = experiment: Compound was evaluated in vivo for inhibition of HLE-induced hemorrhage in hamster lung at 200 microg, 1 hr after administration prior to HLE; format: functional, Cricetulus griseus; outline: as §1
Cricetinae gen. sp. [8] = experiment: Compound was evaluated in vivo for inhibition of HLE-induced hemorrhage in hamster lung at 200 microg, 4 hr after administration prior to HLE; format: functional, Cricetulus griseus; outline: as §1
Cricetinae gen. sp. [9] = experiment: Compound was evaluated in vivo for inhibition of HLE-induced hemorrhage in hamster lung at 30microg, 30 min after administration prior to HLE; format: functional, Cricetulus griseus; outline: as §2
Cricetinae gen. sp. [10] = experiment: Compound was evaluated in vivo for inhibition of HLE-induced hemorrhage in hamster lung at 100 microg 30 min after administration; format: functional, Cricetulus griseus; outline: as §2
Cricetinae gen. sp. [11] = experiment: Compound was evaluated in vivo for inhibition of HLE-induced hemorrhage in hamster lung at 100 microg 90 min after administration; format: functional, Cricetulus griseus
Cricetinae gen. sp. [12] = experiment: Compound was evaluated in vivo for inhibition of HLE-induced hemorrhage in hamster lung at 30 ug 30 min after administration prior to HLE; format: functional, Cricetulus griseus; outline: as §2
Cricetinae gen. sp. [13] = experiment: Compound was evaluated in vivo for inhibition of HLE-induced hemorrhage in hamster lung at 10 ug 30 min after administration prior to HLE; format: functional, Cricetulus griseus; outline: as §2
Neutrophil elastase [14] = biological target: T2, Neutrophil elastase (Homo sapiens, UniProt P08246); experiment: In vitro inhibitory activity against human leukocyte elastase
T2 sequence (P08246 whole entry): T1 sequence (whole entry)

Cricetinae gen. sp. [15] = experiment: Compound was evaluated in vivo for inhibition of HLE-induced hemorrhage in hamster lung at 3 ug 30 min after administration prior to HLE; format: functional, Cricetulus griseus; outline: as §2
Cricetinae gen. sp. [16] = experiment: Compound was evaluated in vivo for inhibition of HLE-induced hemorrhage in hamster lung at 100 microg 30 min after administration prior to HLE; format: functional, Cricetulus griseus; outline: as §2
Cricetinae gen. sp. [17] = experiment: Compound was evaluated in vivo for inhibition of HLE-induced hemorrhage in hamster lung at 10 microg 30 min after administration; format: functional, Cricetulus griseus; outline: as §2
Cricetinae gen. sp. [18] = experiment: Compound was evaluated in vivo for inhibition of HLE-induced hemorrhage in hamster lung at 200 microg after 180 min of administration; format: functional, Cricetulus griseus; outline: as §1
Neutrophil elastase [19] = biological target: T2, Neutrophil elastase; experiment: Inhibitory activity against Human Leukocyte Elastase
Cricetinae gen. sp. [20] = experiment: Compound was evaluated in vivo for inhibition of HLE-induced hemorrhage in hamster lung at 200 microg 2 hr after administration prior to HLE; format: functional, Cricetulus griseus; outline: as §1
Cricetinae gen. sp. [21] = experiment: Compound was evaluated in vivo for inhibition of HLE-induced hemorrhage in hamster lung at 200 microg 1 hr after administration prior to HLE; format: functional, Cricetulus griseus; outline: as §1
Cricetinae gen. sp. [22] = experiment: Inhibitory activity against Human Leukocyte Elastase by Lung Hemorrhage assay ( at 200 ug/animal); format: functional, Cricetulus griseus; outline: as §1
Cricetinae gen. sp. [23] = experiment: Compound was evaluated in vivo for inhibition of HLE-induced hemorrhage in hamster lung at 200 microg 3h after administration prior to HLE; format: functional, Cricetulus griseus; outline: as §1
Cricetinae gen. sp. [24] = experiment: Compound was evaluated in vivo for inhibition of HLE-induced hemorrhage in hamster lung at 200 microg 4 hr after administration prior to HLE; format: functional, Cricetulus griseus; outline: as §1
Cricetinae gen. sp. [25] = experiment: Inhibitory activity against Human Leukocyte Elastase by Lung Hemorrhage assay (at 30 min); format: functional, Cricetulus griseus
Outline: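 Hamster, intratracheal: test compound 100 μg/animal given 30 min before IT instillation of HLE (50 μg; text also says 50 units). Hemorrhage read 3 h after HLE: lungs lavaged with saline, hemoglobin measured at 414 nm. Percent inhibition from hemorrhage in drug-treated vs vehicle-treated animals; mean of three animals per dose and time.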

Cricetinae gen. sp. [26] = experiment: Inhibitory activity against Human Leukocyte Elastase by Lung Hemorrhage assay (Effective dose at 15 microg); format: functional, Cricetulus griseus
Cricetinae gen. sp. [27] = experiment: Inhibitory activity against Human Leukocyte Elastase by Lung Hemorrhage assay ( at 30 min); format: functional, Cricetulus griseus; outline: as §2
Rattus norvegicus = organism: Rattus norvegicus; experiment: Inhibitory activity against Human Leukocyte Elastase by Lung Hemorrhage assay (at 250 ug/animal)
Cricetinae gen. sp. [28] = experiment: Inhibitory activity against Human Leukocyte Elastase by Lung Hemorrhage assay (at 200 ug/animal); format: functional, Cricetulus griseus; outline: as §1
Cricetinae gen. sp. [29] = experiment: Inhibitory activity against Human Leukocyte Elastase by Lung Hemorrhage assay; format: functional, Cricetulus griseus

## CO[C@H]1C(=O)N2C(C(=O)OCc3ccc(C(=O)O)cc3)=C(COC(C)=O)CS(=O)(=O)[C@H]12
Cricetinae gen. sp. [1]
  Inhibition: 98%
[2]
  half-life: 5 h

## CO[C@H]1C(=O)N2C(C(=O)N(C)CC(=O)O)=C(COC(=O)c3ccccc3)CS(=O)(=O)[C@H]12
Cricetinae gen. sp. [3]
  Inhibition: 38%
Cricetinae gen. sp. [4]
  Inhibition: 58%
Cricetinae gen. sp. [5]
  Inhibition: 87%
[6]
  k obs / 1: 600 M⁻¹ s⁻¹
Cricetinae gen. sp. [7]
  Inhibition: 88%
Cricetinae gen. sp. [8]
  Inhibition: 5%
Cricetinae gen. sp. [9]
  Inhibition: 58%

## CO[C@H]1C(=O)N2C(C(=O)OC(C)(C)C)=C(CSc3nc(=O)c(=O)[nH]n3C)CS(=O)(=O)[C@H]12
[6]
  k obs / 1: 8600 M⁻¹ s⁻¹
Cricetinae gen. sp. [10]
  Inhibition: 90%
Cricetinae gen. sp. [11]
  Inhibition: 18%

## CO[C@H]1C(=O)N2C(C(=O)N3CCCC3C(=O)O)=C(CSc3nc(=O)c(=O)[nH]n3C)CS(=O)(=O)[C@H]12 (stereo not given in full)
Cricetinae gen. sp. [12]
  Inhibition: 86%
Cricetinae gen. sp. [13]
  Inhibition: 80%
Neutrophil elastase [14]
  Ki: 0.25 µM
Cricetinae gen. sp. [15]
  Inhibition: 61%
[2]
  half-life: 46 h
Cricetinae gen. sp. [16]
  Inhibition: 100%

## CO[C@H]1C(=O)N2C(C(=O)N(C)CC(=O)O)=C(COC(C)=O)CS(=O)(=O)[C@H]12
Cricetinae gen. sp. [17]
  Inhibition: 67%
Cricetinae gen. sp. [18]
  Inhibition: 54%
[6]
  k obs / 1: 300 M⁻¹ s⁻¹
Cricetinae gen. sp. [10]
  Inhibition: 90%
[2]
  half-life: 13 h

## CO[C@H]1C(=O)N2C(C(=O)N3CCCC3)=C(CSc3nc(=O)c(=O)[nH]n3C)CS(=O)(=O)[C@H]12
Neutrophil elastase [19]
  IC50: 2 µM
Cricetinae gen. sp. [20]
  Inhibition: 87%
Cricetinae gen. sp. [12]
  Inhibition: 60%
Cricetinae gen. sp. [13]
  Inhibition: 30%
Cricetinae gen. sp. [21]
  Inhibition: 88%
[6]
  k obs / 1: 13400 M⁻¹ s⁻¹
Cricetinae gen. sp. [22]
  T50: 240 min
Cricetinae gen. sp. [23]
  Inhibition: 64%
Cricetinae gen. sp. [24]
  Inhibition: 50%
Cricetinae gen. sp. [25]
  ED50: 20 µg
[2]
  half-life: 20 h
Cricetinae gen. sp. [26]
  ED50: 30 µg
Cricetinae gen. sp. [16]
  Inhibition: 95%

## CO[C@H]1C(=O)N2C(C(=O)N(C)CC(=O)O)=C(CSc3nc(=O)c(=O)[nH]n3C)CS(=O)(=O)[C@H]12
Cricetinae gen. sp. [20]
  Inhibition: 90%
Cricetinae gen. sp. [27]
  ED50: 10 µg
Cricetinae gen. sp. [12]
  Inhibition: 94%
Cricetinae gen. sp. [13]
  Inhibition: 56%
Cricetinae gen. sp. [21]
  Inhibition: 94%
[6]
  k obs / 1: 6200 M⁻¹ s⁻¹
Rattus norvegicus
  Inhibition: 82%
Cricetinae gen. sp. [23]
  Inhibition: 64%
Cricetinae gen. sp. [24]
  Inhibition: 37%
Cricetinae gen. sp. [28]
  T50: 180 min
[2]
  half-life: 22 h
Cricetinae gen. sp. [29]
  Inhibition: 86%
Cricetinae gen. sp. [26]
  ED50: 400 µg
Cricetinae gen. sp. [16]
  Inhibition: 98%
